Laboratory results taken from ChEMBL document CHEMBL1629574, “Novel chimeric beta-lactamase CTX-M-64, a hybrid of CTX-M-15-like and CTX-M-14 beta-lactamases, found in a Shigella sonnei strain resistant to various oxyimino-cephalosporins, including ceftazidime” (Antimicrob Agents Chemother, 2009).
≈ marks a conversion by molar mass, not a printed value.

Tests used:
Escherichia coli [1] = assay: Antimicrobial activity against rifampicin-resistant Escherichia coli X1037 by broth microdilution method; assay type: functional
Shigella sonnei [2] = assay: Activity at Shigella sonnei UIH-1 beta-lactamase CTX-M-64 by spectrophotometry
Summary of the method: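 Recombinant enzyme from E. coli BL21(DE3)pLysS/pET29a, purified by cation exchange and gel filtration. Assays at 37°C in 50 mM phosphate pH 7.0, six substrate concentrations, UV-vis readout. Km and kcat from Michaelis-Menten fits of initial rates.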

Escherichia coli [3] = assay: Antimicrobial activity against Escherichia coli XL-1 Blue harboring plasmid CL1920 by broth microdilution method; assay type: functional
Shigella sonnei [4] = details: UIH-1
Escherichia coli [5] = assay: Antimicrobial activity against rifampicin-resistant Escherichia coli X1037 transconjugant by broth microdilution method; assay type: functional
Escherichia coli [6] = assay: Antimicrobial activity against Escherichia coli XL-1 Blue transconjugant harboring beta-lactamase CTX-M-64 by broth microdilution method; assay type: functional
Shigella sonnei [7] = assay: Antimicrobial activity against Shigella sonnei UIH-1 expressing beta-lactamase CTX-M-64 by broth microdilution method; assay type: functional
Summary of the method: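 MICs determined by CLSI broth microdilution on an automated panel system. […] Susceptibility categories assigned by CLSI criteria.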

Shigella sonnei [8] = assay: Antimicrobial activity against Shigella sonnei UIH-1 expressing beta-lactamase CTX-M-64 by disk diffusion method; assay type: functional
Summary of the method: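 Non-β-lactam susceptibility determined by CLSI disk diffusion on the clinical isolate. Categories assigned by CLSI criteria.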

Escherichia coli [9] = assay: Antimicrobial activity against rifampicin-resistant Escherichia coli X1037 transconjugant by disk diffusion method; assay type: functional
Summary of the method: (§1)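 Non-β-lactam agents were tested by CLSI disk diffusion. Susceptibility categories were assigned by CLSI criteria.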

Escherichia coli [10] = assay: Antimicrobial activity against rifampicin-resistant Escherichia coli X1037 by disk diffusion method; assay type: functional; summary of the method: as §1
Escherichia coli [11] = assay: Antimicrobial activity against Escherichia coli XL-1 Blue harboring plasmid CL1920 by disk diffusion method; assay type: functional
Escherichia coli [12] = assay: Antimicrobial activity against Escherichia coli XL-1 Blue transconjugant harboring beta-lactamase CTX-M-64 by disk diffusion method; assay type: functional; summary of the method: as §1
Escherichia coli [13] = assay: Antimicrobial activity against Escherichia coli XL-1 Blue harboring plasmid CL1920 by broth microdilution method in presence of 4 ug/ml beta-lactamase inhibitor clavulanic acid; assay type: functional
[14] = Inhibition of Shigella sonnei UIH-1 beta-lactamase CTX-M-64 by spectrophotometry in presence of 100 uM nitrocefin
Summary of the method: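 Recombinant CTX-M-64 was expressed from pET29a in E. coli BL21(DE3)pLysS (0.5 mM IPTG, 3 h, 37°C). It was purified by SP cation exchange (MES pH 6.0, NaCl gradient) then gel filtration. Enzyme was preincubated 5 min at 37°C with varied clavulanic acid before adding 100 μM nitrocefin. Hydrolysis was read at 485 nm in 50 mM phosphate pH 7.0, 37°C. IC50 is the inhibitor level halving the rate.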

Shigella sonnei [15] = assay: Antimicrobial activity against Shigella sonnei UIH-1 expressing beta-lactamase CTX-M-64 by broth microdilution method in presence of 4 ug/ml beta-lactamase inhibitor clavulanic acid; assay type: functional
Escherichia coli [16] = assay: Antimicrobial activity against rifampicin-resistant Escherichia coli X1037 transconjugant by broth microdilution method in presence of 4 ug/ml beta-lactamase inhibitor clavulanic acid; assay type: functional
Escherichia coli [17] = assay: Antimicrobial activity against Escherichia coli XL-1 Blue transconjugant harboring beta-lactamase CTX-M-64 by broth microdilution method in presence of 4 ug/ml beta-lactamase inhibitor clavulanic acid; assay type: functional
Escherichia coli [18] = assay: Antimicrobial activity against rifampicin-resistant Escherichia coli X1037 by broth microdilution method in presence of 4 ug/ml beta-lactamase inhibitor clavulanic acid; assay type: functional
Escherichia coli [19] = assay: Antimicrobial activity against Escherichia coli XL-1 Blue harboring beta-lactamase CTx-M-64transconjugant by disk diffusion method in presence of beta-lactamase inhibitor Sulbactam; assay type: functional
Shigella sonnei [20] = assay: Antimicrobial activity against Shigella sonnei UIH-1 expressing beta-lactamase CTX-M-64 by disk diffusion method in presence of beta-lactamase inhibitor Sulbactam; assay type: functional
Shigella sonnei [21] = assay: Antimicrobial activity against Shigella sonnei UIH-1 expressing beta-lactamase CTX-M-64 by broth microdilution method in presence of beta-lactamase inhibitor clavulanic acid
Escherichia coli [22] = assay: Antimicrobial activity against Escherichia coli XL-1 Blue harboring plasmid CL1920 by broth microdilution method in presence of beta-lactamase inhibitor clavulanic acid
Escherichia coli [23] = assay: Antimicrobial activity against rifampicin-resistant Escherichia coli X1037 transconjugant by broth microdilution method in presence of beta-lactamase inhibitor clavulanic acid
Escherichia coli [24] = assay: Antimicrobial activity against rifampicin-resistant Escherichia coli X1037 by broth microdilution method in presence of beta-lactamase inhibitor clavulanic acid
[25] = Escherichia coli, XL-1 Blue, read-out: MIC
[26] = Shigella sonnei, UIH-1, read-out: MIC

SMILES	MIC (Escherichia coli [1])	MIC (Escherichia coli [3])	MIC (Escherichia coli [5])	MIC (Escherichia coli [6]; [25])	MIC (Shigella sonnei [7]; [26])	further results
CC1(C)S[C@@H]2[C@H](NC(=O)[C@H](N)c3ccccc3)C(=O)N2[C@H]1C(=O)O [AMPICILLIN]	≤ 2 µg/mL	≤ 2 µg/mL	> 16 µg/mL	> 16 µg/mL	> 16 µg/mL	Km (Shigella sonnei [2]): 19.5 µM; kcat (Shigella sonnei [2]): 36.9 s⁻¹; kcat/Km (Shigella sonnei [4]): 1.9 ×10⁶ /M/s
CO/N=C(\C(=O)N[C@@H]1C(=O)N2C(C(=O)[O-])=C(C[n+]3ccn4ncccc43)CS[C@H]12)c1nsc(N)n1 [CEFOZOPRAN]	≤ 1 µg/mL	≤ 1 µg/mL	> 16 µg/mL	> 16 µg/mL	> 16 µg/mL	
CO/N=C(\C(=O)N[C@@H]1C(=O)N2C(C(=O)O)=C(CSc3nc(=O)c(O)nn3C)CS[C@H]12)c1csc(N)n1 [CEFTRIAXONE]	≤ 0.25 µg/mL	≤ 0.25 µg/mL	2050 µg/mL (≈ 3690 µM)	2050 µg/mL (≈ 3690 µM)	1020 µg/mL (≈ 1850 µM)	
CO[C@@]1(NC(=O)CSC(F)F)C(=O)N2C(C(=O)O)=C(CSc3nnnn3CCO)CO[C@@H]21 [FLOMOXEF]						MIC (Shigella sonnei [8]): ≤ 1 µg/mL; MIC (Escherichia coli [9]): ≤ 1 µg/mL; MIC (Escherichia coli [10]): ≤ 1 µg/mL; MIC (Escherichia coli [11]): ≤ 1 µg/mL; MIC (Escherichia coli [12]): ≤ 1 µg/mL
CC(=O)OCC1=C(C(=O)O)N2C(=O)[C@@H](NC(=O)Cc3cccs3)[C@H]2SC1						Km (Shigella sonnei [2]): 37.9 µM; kcat (Shigella sonnei [2]): 185 s⁻¹; kcat/Km (Shigella sonnei [4]): 4.9 ×10⁶ /M/s
C[C@@H](O)[C@H]1C(=O)N2C(C(=O)O)=C(SCCNC=N)C[C@H]12 [IMIPENEM ANHYDROUS]	≤ 0.5 µg/mL	≤ 0.5 µg/mL	≤ 0.5 µg/mL	≤ 0.5 µg/mL	≤ 0.5 µg/mL	
CC(C)(O/N=C(\C(=O)N[C@@H]1C(=O)N2C(C(=O)[O-])=C(C[n+]3ccccc3)CS[C@H]12)c1csc(N)n1)C(=O)O [CEFTAZIDIME]	≤ 0.25 µg/mL	≤ 0.25 µg/mL	64 µg/mL (≈ 117 µM)	2050 µg/mL (≈ 3750 µM)	32 µg/mL (≈ 58.5 µM)	MIC (Escherichia coli [13]): ≤ 0.12 µg/mL; Ki [14]: > 10000 µM; MIC (Shigella sonnei [15]): ≤ 0.12 µg/mL; MIC (Escherichia coli [16]): ≤ 0.12 µg/mL; MIC (Escherichia coli [17]): ≤ 0.5 µg/mL; MIC (Escherichia coli [18]): ≤ 0.12 µg/mL
C[C@H]1[C@H](NC(=O)/C(=N\OC(C)(C)C(=O)O)c2csc(N)n2)C(=O)N1S(=O)(=O)O [AZTREONAM]			64 µg/mL (≈ 147 µM)	1020 µg/mL (≈ 2350 µM)	32 µg/mL (≈ 73.5 µM)	
CO[C@@]1(NC(=O)Cc2cccs2)C(=O)N2C(C(=O)O)=C(COC(N)=O)CS[C@@H]21 [CEFOXITIN]	≤ 2 µg/mL	4 µg/mL (≈ 9.36 µM)	≤ 2 µg/mL	8 µg/mL (≈ 18.7 µM)	≤ 2 µg/mL	
Cc1nnc(SCC2=C(C(=O)O)N3C(=O)[C@@H](NC(=O)Cn4cnnn4)[C@H]3SC2)s1 [CEFAZOLIN]						MIC (Shigella sonnei [8]): > 16 µg/mL; MIC (Escherichia coli [9]): > 16 µg/mL; MIC (Escherichia coli [12]): > 16 µg/mL
O=C(Cc1cccs1)N[C@@H]1C(=O)N2C(C(=O)O)=C(/C=C/c3ccc([N+](=O)[O-])cc3[N+](=O)[O-])CS[C@H]12						Km (Shigella sonnei [2]): 14.8 µM; kcat (Shigella sonnei [2]): 252 s⁻¹; kcat/Km (Shigella sonnei [4]): 1.7 ×10⁷ /M/s
CO/N=C(\C(=O)N[C@@H]1C(=O)N2C(C(=O)[O-])=C(C[n+]3cccc4c3CCC4)CS[C@H]12)c1csc(N)n1 [CEFPIROME]	≤ 1 µg/mL	≤ 1 µg/mL	> 16 µg/mL	> 16 µg/mL	> 16 µg/mL	
N[C@@H](C(=O)N[C@@H]1C(=O)N2C(C(=O)O)=C(Cl)CS[C@H]12)c1ccccc1 [CEFACLOR ANHYDROUS]	≤ 2 µg/mL	≤ 2 µg/mL	> 16 µg/mL	> 16 µg/mL	> 16 µg/mL	
O=C(O)[C@H]1/C(=C/CO)O[C@@H]2CC(=O)N21 [CLAVULANIC ACID]						IC50 [14]: 0.01 µM
CO[C@@]1(NC(=O)C2SC(=C(C(N)=O)C(=O)O)S2)C(=O)N2C(C(=O)O)=C(CSc3nnnn3C)CS[C@@H]21 (stereo not given in full) [CEFOTETAN]	≤ 0.5 µg/mL	≤ 0.5 µg/mL	≤ 0.5 µg/mL	8 µg/mL (≈ 13.9 µM)	≤ 0.5 µg/mL	
CO/N=C(\C(=O)N[C@@H]1C(=O)N2C(C(=O)O)=C(COC(C)=O)CS[C@H]12)c1csc(N)n1 [CEFOTAXIME]	≤ 0.25 µg/mL	≤ 0.25 µg/mL	2050 µg/mL (≈ 4500 µM)		1020 µg/mL (≈ 2250 µM)	MIC (Escherichia coli [13]): ≤ 0.12 µg/mL; Km (Shigella sonnei [2]): 103 µM; kcat (Shigella sonnei [2]): 197 s⁻¹; MIC (Shigella sonnei [15]): ≤ 0.12 µg/mL; kcat/Km (Shigella sonnei [4]): 1.9 ×10⁶ /M/s; MIC (Escherichia coli [16]): ≤ 0.12 µg/mL; MIC (Escherichia coli [6]): >2048 µg/mL; MIC (Escherichia coli [17]): ≤ 0.12 µg/mL; MIC (Escherichia coli [18]): ≤ 0.12 µg/mL
CCN1CCN(C(=O)N[C@@H](C(=O)N[C@@H]2C(=O)N3C(C(=O)O)=C(CSc4nnnn4C)CS[C@H]23)c2ccc(O)cc2)C(=O)C1=O [CEFOPERAZONE]						MIC (Escherichia coli [19]): > 32 µg/mL; MIC (Shigella sonnei [8]): 8 µg/mL (≈ 12.4 µM); MIC (Shigella sonnei [20]): 8 µg/mL; MIC (Escherichia coli [12]): > 32 µg/mL
CO/N=C(\C(=O)N[C@@H]1C(=O)N2C(C(=O)[O-])=C(C[N+]3(C)CCCC3)CS[C@H]12)c1csc(N)n1			> 32 µg/mL	> 32 µg/mL	> 32 µg/mL	Km (Shigella sonnei [2]): 505 µM; kcat (Shigella sonnei [2]): 67.7 s⁻¹; kcat/Km (Shigella sonnei [4]): 1.3 ×10⁵ /M/s
COCC1=C(C(=O)O)N2C(=O)[C@@H](NC(=O)/C(=N\OC)c3csc(N)n3)[C@H]2SC1 [CEFPODOXIME]	≤ 0.5 µg/mL	≤ 0.5 µg/mL	> 64 µg/mL	> 64 µg/mL	> 64 µg/mL	
CO[C@@]1(NC(=O)CSCC#N)C(=O)N2C(C(=O)O)=C(CSc3nnnn3C)CS[C@@H]21 [CEFMETAZOLE]	≤ 0.5 µg/mL	1 µg/mL (≈ 2.12 µM)	1 µg/mL (≈ 2.12 µM)	1 µg/mL (≈ 2.12 µM)		MIC (Shigella sonnei [7]): <=0.5 ug ml-1
CN(C)CCn1nnnc1SCC1=C(C(=O)O)N2C(=O)[C@@H](NC(=O)Cc3csc(N)n3)[C@H]2SC1 [CEFOTIAM]						MIC (Shigella sonnei [8]): > 16 µg/mL; MIC (Escherichia coli [9]): > 16 µg/mL; MIC (Escherichia coli [10]): ≤ 8 µg/mL; MIC (Escherichia coli [11]): ≤ 8 µg/mL; MIC (Escherichia coli [12]): > 16 µg/mL
C[C@@H](O)[C@H]1C(=O)N2C(C(=O)O)=C(S[C@@H]3CN[C@H](C(=O)N(C)C)C3)[C@H](C)[C@H]12 [MEROPENEM]	≤ 0.5 µg/mL	≤ 0.5 µg/mL	≤ 0.5 µg/mL	≤ 0.5 µg/mL	≤ 0.5 µg/mL	
CC1(C)S[C@@H]2[C@H](NC(=O)[C@H](N)c3ccc(O)cc3)C(=O)N2[C@H]1C(=O)O [AMOXICILLIN]	≤ 1 µg/mL	2 µg/mL (≈ 5.47 µM)	2 µg/mL (≈ 5.47 µM)	8 µg/mL (≈ 21.9 µM)	2 µg/mL (≈ 5.47 µM)	MIC (Shigella sonnei [21]): 2 µg/mL; MIC (Escherichia coli [22]): 2 µg/mL; MIC (Escherichia coli [23]): 2 µg/mL; MIC (Escherichia coli [17]): 8 µg/mL; MIC (Escherichia coli [24]): ≤ 1 µg/mL
CCN1CCN(C(=O)N[C@@H](C(=O)N[C@@H]2C(=O)N3[C@@H]2SC(C)(C)[C@@H]3C(=O)O)c2ccccc2)C(=O)C1=O [PIPERACILLIN]	≤ 8 µg/mL	≤ 8 µg/mL	> 64 µg/mL	> 64 µg/mL	> 64 µg/mL	
